The values that follow come from ChEMBL document CHEMBL1125708, “Synthesis and antiviral activity of 5-heteroaryl-substituted 2'-deoxyuridines” (1991).

Common to all, as to conditions: Homo sapiens
Experiment [1] relates to E6SM. Kind of experiment: Minimum inhibitory concentration required to reduce virus induced cytopathicity in embryonic skin muscle (E6SM) cell culture of virus HSV-1 (Mc Intyre) was measured. The class given is functional.
Experiment [2] deals with E6SM. Kind of experiment: Minimum inhibitory concentration required to reduce virus induced cytopathicity in embryonic skin muscle (E6SM) cell culture of virus HSV-1( F) was measured. The class given is functional.
Experiment [3] concerns E6SM. The experiment in a line: Minimum inhibitory concentration required to reduce virus induced cytopathicity in embryonic skin muscle (E6SM) cell culture of virus HSV-2 (196) was measured. The class given is functional.
The test system of experiment [4] is E6SM. The experiment in a line: Minimum inhibitory concentration required to reduce virus induced cytopathicity in embryonic skin muscle (E6SM) cell culture of virus HSV-2 (G) was measured. The format is functional. For orientation: Protection from cytopathic effect is a common read-out in antiviral testing.
Experiment [5] deals with E6SM. Kind of experiment: Minimum inhibitory concentration required to reduce virus induced cytopathicity in embryonic skin muscle (E6SM) cell culture of virus HSV-2 (Lyons) was measured. The format is functional.
Experiment [6] deals with E6SM. Kind of experiment: Minimum inhibitory concentration required to reduce virus induced cytopathicity in embryonic skin muscle (E6SM) cell culture of virus TK- HSV-1 (B2006) was measured. The format is functional.
Experiment [7] has as its system E6SM. Kind of experiment: Minimum inhibitory concentration required to reduce virus induced cytopathicity in embryonic skin muscle (E6SM) cell culture of virus TK- HSV-1 (VMW1837) was measured. The class given is functional.
Experiment [8] deals with E6SM. Kind of experiment: (§1) Minimum inhibitory concentration required to reduce virus induced cytopathicity in embryonic skin muscle (E6SM) cell culture of virus VSV was measured. The format is functional.
The subject of experiment [9] is E6SM. Kind of experiment: Minimum inhibitory concentration required to reduce virus induced cytopathicity in embryonic skin muscle (E6SM) cell culture of virus VV was measured. The class given is functional.
Experiment [10] concerns E6SM. The experiment in a line: minimum inhibitory concentration required to cause a microscopically detectable change in normal cell morphology. The format is functional. In short, it runs like this:
(§2)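 Cytotoxicity was judged by microscopic inspection of uninfected cell monolayers in microtiter plates. The value is the minimum concentration causing a microscopically detectable change in normal cell morphology.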

The subject of experiment [11] is E6SM. The experiment in a line: Minimum inhibitory concentration required to reduce virus induced cytopathicity in embryonic skin muscle (E6SM) cell culture of virus HSV-1 (KOS) was measured. The class given is functional.
In experiment [12] the test system is HEL. Kind of experiment: In vitro antiviral activity and cytotoxicity, and minimum inhibitory concentration required to reduce cell growth by 50% in HEL cell culture. The format is functional. The method in brief: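 Cytotoxicity was measured as inhibition of growth of human embryonic lung (HEL) cells seeded in 96-well microtiter plates. The value is the concentration reducing cell growth by 50%.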

The test system of experiment [13] is HEL. Kind of experiment: Minimum concentration required to reduce virus induced plaque formation in HEL cell culture of virus TK- VZV (YS-R) was measured. The format is functional. The method in brief: (§3)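 Plaque-reduction assay in human embryonic lung (HEL) cells in 96-well microtiter plates. VZV strains were Oka and YS, plus TK-deficient 07-1 and YS-R. CMV strains were AD169 and Davis. The value is the concentration reducing virus plaque formation by 50%.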

The test system of experiment [14] is HEL. Kind of experiment: Minimum inhibitory concentration required to reduce virus induced plaque formation in HEL cell culture of virus VZS (OKA) was measured. The format is functional. The method in brief: as §3
Experiment [15] has as its system HEL. The experiment in a line: minimum inhibitory concentration required to reduce virus induced plaque formation in HEL cell culture of virus VZS (YS) was measured. The class given is functional. The method in brief: as §3
The subject of experiment [16] is HEL. Kind of experiment: Minimum inhibitory concentration required to reduce virus induced plaque formation in HEL cell culture of virus CMV (AD169) was measured. The format is functional. In short, it runs like this: as §3
Experiment [17] concerns HEL. The experiment in a line: Minimum inhibitory concentration required to reduce virus induced plaque formation in HEL cell culture of virus CMV (Davis) was measured. The format is functional. In short, it runs like this:
as §3

Experiment [18] relates to HEL. Kind of experiment: Minimum inhibitory concentration required to reduce virus induced plaque formation in HEL cell culture of virus TK- VZV (07-1) was measured. The class given is functional. In short, it runs like this: as §3
The subject of experiment [19] is E6SM. The experiment in a line: Minimum inhibitory concentration required to cause a microscopically detectable change in normal cell morphology. The class given is functional. In short, it runs like this:
as §2

Experiment [20] has as its system E6SM. The experiment in a line: Minimum inhibitory concentration required to reduce virus induced cytopathicity in embryonic skin muscle (E6SM) cell culture of virus HSV-2 (196) was measured. The format is functional.
Experiment [21] has as its system E6SM. Kind of experiment: minimum inhibitory concentration required to reduce virus induced cytopathicity in embryonic skin muscle (E6SM) cell culture of virus HSV-2 (Lyons) was measured. The format is functional.
Experiment [22] relates to HEL. Kind of experiment: Minimum inhibitory concentration required to reduce virus induced plaque formation in HEL cell culture of virus VZS (YS) was measured. The class given is functional. The method in brief:
as §3

Experiment [23] relates to HEL. The description is as §1. The class given is functional.
The test system of experiment [24] is HEL. Kind of experiment: Minimum inhibitory concentration required to reduce virus induced plaque formation in HEL cell culture of virus TK- VZV (YS-R) was measured. The class given is functional. In short, it runs like this:
as §3

For experiment [25], the system named is E6SM. The experiment in a line: Minimum inhibitory concentration required to reduce virus induced cytopathicity in embryonic skin muscle (E6SM) cell culture of virus VV was measured.

Converted amounts (≈) assume the structure as drawn.

Consider `O=c1[nH]c(=O)n([C@H]2C[C@H](O)[C@@H](CO)O2)cc1-c1cc(-c2ccccc2)no1`, for which the MIC against E6SM [1], with E6SM [2], against E6SM [3], against E6SM [4], in the experiment with E6SM [5] and with E6SM [6] was greater than 40 µg/mL throughout. In addition, the MIC in the experiment on E6SM [7] was greater than 40 µg/mL; in the experiment with E6SM [8], greater than 40 µg/mL; in the experiment with E6SM [9] it was greater than 40 µg/mL; in the experiment with E6SM [10] it was greater than 40 µg/mL; with E6SM [11], greater than 40 µg/mL; against HEL [12] it was greater than 200 µg/mL. For the same molecule, the MIC is greater than 100 µg/mL against HEL [13]; 38 µg/mL (≈ 102 µM) against HEL [14]; 73 µg/mL (≈ 197 µM) in the experiment with HEL [15]; 25 µg/mL (≈ 67.3 µM) against HEL [16]; 25 µg/mL (≈ 67.3 µM) with HEL [17]; 61 µg/mL (≈ 164 µM) against HEL [18].

For `O=c1[nH]c(=O)n([C@H]2C[C@H](O)[C@@H](CO)O2)cc1-c1cc(-c2ccc(Cl)cc2)no1`, the MIC against E6SM [1], in the experiment with E6SM [2], against E6SM [3], with E6SM [4], in the experiment on E6SM [5] and in the experiment on E6SM [6] was greater than 40 µg/mL throughout. Further, the MIC against E6SM [7] was greater than 40 µg/mL; against E6SM [8] it was greater than 40 µg/mL; with E6SM [9] it was greater than 40 µg/mL; in the experiment with E6SM [19], greater than 40 µg/mL; against E6SM [11], greater than 40 µg/mL; in the experiment with HEL [12] it was greater than 200 µg/mL. For the same molecule, the MIC in the experiment on HEL [13] was 77 µg/mL (≈ 190 µM); in the experiment with HEL [14], 9 µg/mL (≈ 22.2 µM); against HEL [15] it was greater than 40 µg/mL; with HEL [16] it was 7 µg/mL (≈ 17.3 µM); against HEL [17], 7 µg/mL (≈ 17.3 µM); against HEL [18], 22 µg/mL (≈ 54.2 µM).

For the molecule `O=c1[nH]c(=O)n([C@H]2C[C@H](O)[C@@H](CO)O2)cc1-c1cc(Br)no1`, the MIC against E6SM [1] was 2 µg/mL (≈ 5.35 µM); against E6SM [2], 2 µg/mL (≈ 5.35 µM); in the experiment on E6SM [20] it was greater than 400 µg/mL; against E6SM [4] it was greater than 200 µg/mL; against E6SM [6], greater than 400 µg/mL; against E6SM [7], greater than 400 µg/mL. The MIC in the experiment on E6SM [8] was greater than 400 µg/mL; in the experiment on E6SM [9], greater than 400 µg/mL; against E6SM [19], greater than 400 µg/mL; against E6SM [21], greater than 400 µg/mL; against E6SM [11], 7 µg/mL (≈ 18.7 µM); against HEL [12], greater than 50 µg/mL. Further, the MIC against HEL [13] was greater than 100 µg/mL; against HEL [14], 0.09 µg/mL (≈ 0.241 µM); in the experiment on HEL [22] it was 0.24 µg/mL (≈ 0.641 µM); against HEL [16], greater than 100 µg/mL; in the experiment on HEL [17] it was greater than 100 µg/mL; with HEL [18], greater than 100 µg/mL.

In the case of `O=c1[nH]c(=O)n([C@H]2C[C@H](O)[C@@H](CO)O2)cc1/C=C/Br` [BRIVUDINE], the MIC in the experiment with E6SM [1] is 0.07 µg/mL (≈ 0.21 µM); against E6SM [2] it was 0.07 µg/mL (≈ 0.21 µM); in the experiment on E6SM [3] it was greater than 400 µg/mL; with E6SM [4] it was 10 µg/mL (≈ 30 µM); against E6SM [5], greater than 400 µg/mL; against E6SM [6], 100 µg/mL (≈ 300 µM). Moreover, the MIC is greater than 400 µg/mL with E6SM [7]; greater than 400 µg/mL with HEL [23]; greater than 400 µg/mL in the experiment with E6SM [19]; 0.07 µg/mL (≈ 0.21 µM) against E6SM [11]; 200 µg/mL (≈ 600 µM) against HEL [12]; 0.003 µg/mL (≈ 0.00901 µM) against HEL [14]. Besides, the MIC in the experiment with HEL [24] is 0.4 µg/mL (≈ 1.2 µM); against HEL [22] it was 0.003 µg/mL (≈ 0.00901 µM); in the experiment on HEL [16] it was 250 µg/mL (≈ 750 µM); in the experiment with HEL [17], 250 µg/mL (≈ 750 µM); in the experiment on HEL [18], 8 µg/mL (≈ 24 µM); with E6SM [25], 1 µg/mL (≈ 3 µM).
